Laboratory results reported in publication PMC6150782 (Journal of molecular neuroscience : MN, 2018).
In brackets after ≈: the same amount, converted by molar mass.

Assays:
hippocampal cultures [1] = assay type: cell-based, rat; conditions: for cell death response at 30 min or 60 min of incubation / time points with significant cell death differences from control: 30 μM cannabidiol, 100 μM KLS-13019, day 18–19 cultures
[2] = test system: dissociated rat hippocampal cultures; assay type: cell-based
Outline: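 Papain-dissociated E18 rat hippocampal cells at 10,000/well in serum-free Neurobasal/B27/GlutaMAX, used at days 12–14 after a medium change. Test compound (DMSO stock diluted in DPBS, ≤0.1% DMSO; 5 concentrations, n=5, two plates) added 5 min before 30 mM ethanol plus 300 μM ammonium acetate, then 5 h at 37 °C. CFDA 15 min at 37 °C, 30 min efflux wash, Triton lysis, Ex490/Em517. EC50 from 4-parameter logistic fit.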

[3] = Metabolic stability in human liver microsomes; assay type: in vitro ADME
Outline: (§1)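 Test compound at 1 μM incubated with human or mouse liver microsomes for up to 60 min. Samples analysed by LTQ-Orbitrap XL mass spectrometry. Single determination per time point. Testosterone at 1 μM served as the metabolically labile control. Run by a contract lab.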

[4] = Metabolic stability in mouse liver microsomes; assay type: in vitro ADME
Outline: as §1

hERG channel = hERG channel (Homo sapiens, UniProt Q12809); assay: hERG channel binding assay; conditions: 10 μM; [3H]-dofetilide; HEK-293
Chain of hERG channel (Q12809 whole entry): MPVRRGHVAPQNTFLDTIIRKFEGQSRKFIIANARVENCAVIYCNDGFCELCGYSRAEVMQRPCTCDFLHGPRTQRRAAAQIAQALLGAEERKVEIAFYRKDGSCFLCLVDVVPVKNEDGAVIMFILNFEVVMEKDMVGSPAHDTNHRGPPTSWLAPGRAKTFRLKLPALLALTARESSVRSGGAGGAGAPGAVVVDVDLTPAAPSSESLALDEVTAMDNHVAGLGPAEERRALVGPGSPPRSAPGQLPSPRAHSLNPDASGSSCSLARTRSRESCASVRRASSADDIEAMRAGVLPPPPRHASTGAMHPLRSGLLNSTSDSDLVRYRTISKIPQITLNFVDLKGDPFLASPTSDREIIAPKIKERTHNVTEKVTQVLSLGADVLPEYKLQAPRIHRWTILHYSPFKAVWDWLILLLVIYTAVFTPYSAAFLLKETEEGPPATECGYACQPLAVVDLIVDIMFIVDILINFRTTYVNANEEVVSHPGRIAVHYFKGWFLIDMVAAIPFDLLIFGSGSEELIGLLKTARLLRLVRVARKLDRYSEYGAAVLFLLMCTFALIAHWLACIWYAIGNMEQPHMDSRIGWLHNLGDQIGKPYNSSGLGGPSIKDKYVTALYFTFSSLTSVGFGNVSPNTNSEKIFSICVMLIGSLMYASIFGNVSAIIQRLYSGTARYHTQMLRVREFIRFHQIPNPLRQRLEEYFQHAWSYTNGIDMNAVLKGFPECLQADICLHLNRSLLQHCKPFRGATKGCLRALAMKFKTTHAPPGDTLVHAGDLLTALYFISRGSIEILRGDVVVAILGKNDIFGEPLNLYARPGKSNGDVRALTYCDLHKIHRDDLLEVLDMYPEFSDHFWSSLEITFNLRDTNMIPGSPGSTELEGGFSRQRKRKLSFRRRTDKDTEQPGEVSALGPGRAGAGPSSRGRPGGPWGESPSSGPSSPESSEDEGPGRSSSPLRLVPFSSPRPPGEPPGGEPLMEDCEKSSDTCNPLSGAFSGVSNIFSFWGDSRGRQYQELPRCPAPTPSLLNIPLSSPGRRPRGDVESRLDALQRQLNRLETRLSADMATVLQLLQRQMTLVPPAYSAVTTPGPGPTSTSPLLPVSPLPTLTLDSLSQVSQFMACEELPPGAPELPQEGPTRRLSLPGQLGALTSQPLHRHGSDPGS
Outline: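 Binding to human recombinant hERG expressed in HEK-293 cells, using 3 nM [3H]-dofetilide. Test compound at 10 μM, 60 min at room temperature. Non-specific binding defined with 25 μM terfenadine. Reported as % inhibition of control specific binding. Run by a contract lab.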

hippocampal cultures [5] = assay: Effect of CB2 antagonist AM 630 on neuroprotection from ethanol, CFDA assay; assay type: cell-based, rat; conditions: AM 630 0.1 to 100 nM; 30 mM ethanol; 10 μM CBD or 100 nM KLS-13019
[6] = Mouse plasma pharmacokinetics; assay type: in vivo, CD1 mice
[7] = Aqueous solubility, shaken flask method; assay type: physicochemical
Outline: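 Shake-flask method at pH 1.2, 7.4 and 9.2. Dissolved concentration measured by HPLC against a standard curve.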

[8] = test system: dissociated rat hippocampal cultures; assay type: cell-based; remark: listed apart in the source
Outline: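 E18 rat hippocampal cultures at days 12–14 received test compound (5 concentrations, n=5, two plates) 5 min before 30 mM ethanol plus 300 μM ammonium acetate, then 5 h at 37 °C. Medium removed and 50 μM propidium iodide applied for 15 min in the dark at room temperature. Read at Ex536/Em590 minus cell-free blank wells. IC50 from 4-parameter logistic fit.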

Log P = assay type: physicochemical
[9] = Plasma protein binding, equilibrium dialysis, human plasma; assay type: in vitro ADME; conditions: 1 μM, 5 hours at 37 °C
5HT1a = target: T1, 5HT1a (Homo sapiens, UniProt P08908); assay: 5HT1a agonist binding; conditions: 10 μM; data not shown
T1 sequence (P08908 1-422): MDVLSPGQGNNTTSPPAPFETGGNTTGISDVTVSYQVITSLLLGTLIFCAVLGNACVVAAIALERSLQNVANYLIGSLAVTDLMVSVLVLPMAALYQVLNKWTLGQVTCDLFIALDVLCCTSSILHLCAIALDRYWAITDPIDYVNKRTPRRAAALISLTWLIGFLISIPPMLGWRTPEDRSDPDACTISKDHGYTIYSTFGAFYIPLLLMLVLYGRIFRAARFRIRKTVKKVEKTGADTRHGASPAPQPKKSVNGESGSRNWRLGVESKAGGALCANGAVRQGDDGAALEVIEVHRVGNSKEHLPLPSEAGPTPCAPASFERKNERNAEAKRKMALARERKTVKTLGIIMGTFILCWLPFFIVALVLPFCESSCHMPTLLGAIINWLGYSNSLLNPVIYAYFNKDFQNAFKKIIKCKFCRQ

[10] = Plasma protein binding, equilibrium dialysis, mouse plasma; assay type: in vitro ADME; conditions: 1 μM, 5 hours at 37 °C
hippocampal cultures [11] = assay type: cell-based, rat
[12] = Anticonvulsant activity in animal models; conditions: in vivo
PPARγ = target: T2, PPARγ (Homo sapiens, UniProt P37231); assay: PPARγ agonist binding; conditions: 10 μM; data not shown
T2 sequence (P37231 1-505): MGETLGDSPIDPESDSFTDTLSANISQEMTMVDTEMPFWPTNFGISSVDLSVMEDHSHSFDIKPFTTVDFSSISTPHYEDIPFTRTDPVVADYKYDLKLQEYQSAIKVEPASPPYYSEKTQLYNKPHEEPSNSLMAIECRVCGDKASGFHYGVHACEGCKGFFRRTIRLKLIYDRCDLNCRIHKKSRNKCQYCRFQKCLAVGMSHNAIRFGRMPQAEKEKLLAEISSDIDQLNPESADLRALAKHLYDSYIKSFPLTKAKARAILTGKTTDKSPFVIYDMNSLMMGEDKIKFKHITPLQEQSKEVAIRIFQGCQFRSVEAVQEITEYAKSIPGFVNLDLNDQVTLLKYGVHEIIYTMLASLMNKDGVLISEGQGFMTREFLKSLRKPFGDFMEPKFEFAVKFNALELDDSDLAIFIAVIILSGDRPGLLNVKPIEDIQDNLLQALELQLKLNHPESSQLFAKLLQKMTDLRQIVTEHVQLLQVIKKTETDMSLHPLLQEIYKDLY

CB2 = CB2 (Homo sapiens, UniProt P34972); assay: CB2 binding; conditions: 10 μM; 0.8 nM radioligand; human recombinant CHO cells
Chain of CB2 (P34972 whole entry): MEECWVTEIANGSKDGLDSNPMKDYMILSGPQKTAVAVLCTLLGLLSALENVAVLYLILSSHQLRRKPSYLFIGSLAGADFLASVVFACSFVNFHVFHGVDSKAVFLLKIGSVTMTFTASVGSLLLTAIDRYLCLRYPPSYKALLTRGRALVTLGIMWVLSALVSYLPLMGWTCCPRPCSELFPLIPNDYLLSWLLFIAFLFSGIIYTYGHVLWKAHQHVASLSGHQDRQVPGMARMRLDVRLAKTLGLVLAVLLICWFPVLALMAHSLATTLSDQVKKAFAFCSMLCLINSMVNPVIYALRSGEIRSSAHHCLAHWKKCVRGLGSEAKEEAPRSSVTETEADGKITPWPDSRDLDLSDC

TRPV1 = TRPV1 (Homo sapiens, UniProt Q8NER1); assay: TRPV1 receptor binding screen; conditions: 10 μM; data not shown
Chain of TRPV1 (Q8NER1 whole entry, species assumed): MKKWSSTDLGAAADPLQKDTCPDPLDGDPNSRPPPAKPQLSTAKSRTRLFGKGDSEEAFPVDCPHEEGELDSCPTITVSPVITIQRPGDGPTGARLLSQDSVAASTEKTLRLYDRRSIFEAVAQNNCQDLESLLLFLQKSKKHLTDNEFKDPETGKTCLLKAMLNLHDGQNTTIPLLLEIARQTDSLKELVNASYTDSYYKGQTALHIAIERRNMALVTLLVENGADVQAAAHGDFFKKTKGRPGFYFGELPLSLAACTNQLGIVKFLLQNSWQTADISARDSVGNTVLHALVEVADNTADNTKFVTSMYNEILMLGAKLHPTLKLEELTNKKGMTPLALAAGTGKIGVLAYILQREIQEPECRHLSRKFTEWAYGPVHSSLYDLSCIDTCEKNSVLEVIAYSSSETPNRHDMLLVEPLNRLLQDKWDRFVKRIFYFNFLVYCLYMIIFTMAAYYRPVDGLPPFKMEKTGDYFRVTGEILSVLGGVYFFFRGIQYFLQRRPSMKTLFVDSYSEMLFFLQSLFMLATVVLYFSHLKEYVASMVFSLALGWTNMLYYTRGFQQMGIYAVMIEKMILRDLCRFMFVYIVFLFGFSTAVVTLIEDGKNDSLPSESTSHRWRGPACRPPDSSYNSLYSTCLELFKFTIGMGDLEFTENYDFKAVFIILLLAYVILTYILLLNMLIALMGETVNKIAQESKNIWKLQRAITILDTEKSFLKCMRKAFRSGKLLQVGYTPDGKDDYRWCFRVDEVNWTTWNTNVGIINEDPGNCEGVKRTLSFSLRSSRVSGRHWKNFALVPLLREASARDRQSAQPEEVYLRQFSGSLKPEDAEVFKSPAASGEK

[13] = combined ethanol + ammonium acetate
[14] = male, CD1, mouse, plasma, po, 10 mg/kg
[15] = compound alone in Captisol, 5 hours, day 14 cultures
[16] = CD1 mice, plasma, 10 mg/kg p.o.

For `O=C1CSC(c2ccccc2Cl)c2cc(Cl)ccc2N1` (stereo not shown) [CGP-37157, 7-Chloro-5-(2-chlorophenyl)-1,5-dihydro-4,1-benzothiazepin-2(3H)-one, reference compound], the “concentration with significant increase in propidium iodide fluorescence” value (hippocampal cultures [1]; 5 hours, day 14 cultures) was 100 µM.
For `C=C(C)[C@@H]1CCC(C)=C[C@H]1c1c(O)cc(CCCCC)cc1O` [Cannabidiol, reference compound], the “efficacy of neuroprotection back to control levels (CFDA)” value [2, 13] was “full efficacy”, the “concentration required for full efficacy against oxidative stress toxicity” value ([2]; hippocampal cultures) was 10 µM and the half-life at 1 μM ([3]; human, liver microsomes) was 3.75 min. The half-life at 1 μM ([4]; mouse, liver microsomes) was less than 5 min, the “hERG Potassium channel % Inhibition of specific binding” value (hERG channel) was 73% and the “cell death response at 30 min or 60 min of incubation” value (hippocampal cultures [1]) was “no significant changes from controls”. For the same compound, the “time points with significant cell death differences from control” value (hippocampal cultures [1]) was no less than 3 h, the “effect of CB2 antagonist AM 630 on compound-mediated neuroprotection” value (hippocampal cultures [5]) was “significantly attenuated” and the “CL IV 2 mg/kg” value ([6]; CD1 mice, IV 2 mg/kg) was 120 mL/min/kg. For the same compound, the “T 1/2 p.o.” value ([6]; CD1 mice, plasma, 10 mg/kg p.o., 10 mg/kg) was 207 min, the Vd ([6]; male, CD1, mouse, plasma, iv, 2 mg/kg) was 7.5 L/kg and the bioavailability ([6]; male, CD1, mouse, plasma, oral, 10 mg/kg) was 8%. It also gave an AUC [6, 14] of 268 ng·h/mL, a Cmax [6, 14] of 51 ng/mL and a solubility ([7]; aqueous medium) of 17 µM (≈ 5.35 µg/mL). The “efficacy of neuroprotection back to control levels (PI)” value [8, 13] was “full efficacy”.
With `C=C(C)[C@@H]1CCC(C)=C[C@H]1c1c(O)cc(CC2CN(C(C)=O)C2)cc1O` [KLS-13019] the “Log P” value (Log P) was 3.42, the “efficacy of neuroprotection back to control levels (CFDA)” value [2, 13] was “full efficacy” and the “fold increase in neuroprotective potency vs CBD (relative EC50s, CFDA)” value [2, 13] was 31 fold. For the same compound, the EC50 ([2]; read-out: EC50 for CFDA (neuroprotection), 30 mM Ethanol + 300 μM Ammonium Acetate, 5 hours, days 12–14) was 127 ± 27 nM, the “Plasma protein binding Human % bound” value [9] was 99.2% and the “receptor binding to 5HT-1a agonist site” value (5HT1a) was “no detectable interactions”. For the same compound, the “Plasma protein binding Mouse % bound” value [10] was 99.2%, the “Microsomal stability Human T 1/2” value ([3]; human liver microsomes, 1 μM) was 5.69 min and the “Microsomal stability Mouse T 1/2” value ([4]; mouse liver microsomes, 1 μM) was 5.67 min. The “hERG Potassium channel % Inhibition of specific binding” value (hERG channel) was 12%, the “cell death response at 30 min or 60 min of incubation” value (hippocampal cultures [1]) was “no significant changes from controls” and the “time points with significant cell death differences from control” value (hippocampal cultures [1]) was no less than 3 h. For the same compound, the “TC50, cell death assay” value (hippocampal cultures [1]; [15]) was roughly 100000 nM, the “TC50, neuronal viability assay” value (hippocampal cultures [11]; [15]) was 81000 nM and the “maximal toxicity, % of control values” (hippocampal cultures [11]; day 14 cultures, 5 hours) was 73 ± 3 % of control. For the same compound, the “maximal achieved toxicity, % of control, neuronal viability assay” value (hippocampal cultures [11]; day 19 cultures, time course at 30 μM cannabidiol, 100 μM KLS-13019) was 62 ± 3 % of control, the “fold increase in TC50 relative to CBD” value (hippocampal cultures [11]; viability and cell death assays) was 5 fold and the “anticonvulsant activity in animal models” value [12] was “lack of anticonvulsant activity”. The “receptor binding PPARγ (agonist)” value (PPARγ) was “no detectable interactions”, the “effect of CB2 antagonist AM 630 on compound-mediated neuroprotection” value (hippocampal cultures [5]) was “had no effect” and the “CL IV 2 mg/kg” value ([6]; CD1 mice, IV 2 mg/kg) was 76.7 mL/min/kg. The “Vss IV 2 mg/kg” value ([6]; CD1 mice, IV 2 mg/kg) was 3.2 L/kg, the AUC p.o. [6, 16] was 617 ng·h/mL and the “Cmax at 10 mg/kg p.o.” value [6, 16] was 1080 ng/mL. The Tmax p.o. [6, 16] was 15 min, the “F% (oral bioavailability)” value ([6]; CD1 mice, oral 10 mg/kg, IV 2 mg/kg) was 67% and the “fold increase in F% in comparison to CBD” value ([6]; mice) was greater than 8 fold. The “fold increase in AUC compared to CBD” value ([6]; mice, 10 mg/kg p.o.) was 2.3 fold, the “clearance (CL), i.v. arm” value ([6]; mice, i.v. 2 mg/kg) was 4.6 mL/min/kg and the “increase in T 1/2 in comparison to CBD” value ([6]; mice, p.o.) was “more than 50%”. For the same compound, the “displacement of 3H-WIN-55212-2 radioactivity at CB2” value (CB2) was 55%, the Aqueous solubility [7] was 87 µM and the “fold increase in aqueous solubility in comparison to CBD” value [7] was “> five”. The “efficacy of neuroprotection back to control levels (PI)” value [8, 13] was “full efficacy”, the “fold increase in neuroprotective potency vs CBD (relative IC50s, PI)” value [8, 13] was 15 fold and the IC50 ([8]; read-out: IC50 for PI (neuroprotection), 30 mM Ethanol + 300 μM Ammonium Acetate, 5 hours, days 12–14) was 203 nM. The “receptor binding TRPV1 (agonist)” value (TRPV1) was “no detectable interactions” and the “receptor binding TRPV1 (antagonist)” value (TRPV1) was “no detectable interactions”.
